Compound activity: PubChem BioAssay, several laboratories
CRFBP-R2 agonist – CRF-BP/CRF-R2 complex agonism; HEK293 CRF-R2/CRF-BP, calcium dye fluorescence (FLIPR); percent of saturating CRF peptide response; activation, % at 13.2 µM; actives 0.46% (n = 350,000);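 active means activation of at least 50%, plus an integration ratio under a set limit after plate pattern correction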;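 further: plate controls were neutral control wells without compound for no effect and CRF at EC100 for full effect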
Rpn11 block – Rpn11 (human) deubiquitinase inhibition | O00487 | human 26S proteasome, Ub4-pepOG fluorescence polarization; 20S core pre-blocked with epoxomicin | calls only at 20 µM | actives 0.59% (n = 360,000) | AID 588493;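 active means inhibition at 20 µM, scaled to each plate's controls, above about 33%, limit read from the data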
Target sequence (O00487 whole entry, looked up): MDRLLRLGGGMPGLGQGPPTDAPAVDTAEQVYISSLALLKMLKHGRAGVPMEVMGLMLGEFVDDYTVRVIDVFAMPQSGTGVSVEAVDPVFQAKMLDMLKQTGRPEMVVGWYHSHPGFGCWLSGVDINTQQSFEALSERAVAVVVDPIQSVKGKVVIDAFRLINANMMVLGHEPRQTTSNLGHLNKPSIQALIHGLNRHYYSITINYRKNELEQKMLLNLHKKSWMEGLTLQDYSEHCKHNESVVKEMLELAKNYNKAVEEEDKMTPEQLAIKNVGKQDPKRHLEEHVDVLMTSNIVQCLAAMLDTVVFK
CSN inh – CSN deneddylation inhibition; Q92905; Purified CSN, SCF-Nedd8-OG deneddylation, fluorescence polarization; inhibition, % at 12.5 µM; actives 0.38% (n = 360,000); AID 651999;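 active means pattern-corrected inhibition above about 35%, with an unprinted fluorescence ratio check between 0.5 and 1.5, limit read from the data, passing the limit was not always enough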;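 further: 0% = enzyme with substrate and 100% = substrate without enzyme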
Target sequence (Q92905 whole entry, looked up, one chain of several): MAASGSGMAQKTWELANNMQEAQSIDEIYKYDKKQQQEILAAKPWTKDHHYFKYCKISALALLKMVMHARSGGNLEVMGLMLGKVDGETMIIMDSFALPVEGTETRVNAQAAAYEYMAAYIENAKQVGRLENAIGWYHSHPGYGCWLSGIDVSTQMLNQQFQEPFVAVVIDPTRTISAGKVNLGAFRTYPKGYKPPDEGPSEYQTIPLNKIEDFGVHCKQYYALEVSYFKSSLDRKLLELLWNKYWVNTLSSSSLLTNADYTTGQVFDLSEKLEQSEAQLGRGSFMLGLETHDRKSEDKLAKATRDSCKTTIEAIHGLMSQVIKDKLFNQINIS
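assay system = purified human Csn5 enzyme expressed in HEK293T cells | amount = 0.24 nM enzyme | buffer or medium = Tris/NaCl/DTT buffer, pH 7.5 | reagent = 10 nM SCFSkp2-Nedd8OG | compound = one concentration, 12.5 µM, 0.25% DMSO | times = 90 min reaction at room temperature | signal = FP | read-out basis = % inhibition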
HNF4A DNA FP – change in binding of human HNF4 alpha to DNA. P41235. HNF4a-FITC DNA binding, fluorescence polarization, 1 h. activity change, % at 10 µM. actives 0.3% (n = 360,000). AID 1224865; in the data active means activity change above about 30%, passing the limit was not always enough
TPT1 inh – inhibitors of Candida albicans tRNA 2'-phosphotransferase TPT1 | recombinant caTPT1, FP RNA substrate dephosphorylation | inhibition, % at 5 µM | actives 0.81% (n = 300,000);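 active means inhibition above the mean of all tested compounds plus 3 SD, set per screening campaign, cut at about 24% in these data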;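 further: plate controls were DMSO alone for no effect and ferristatin control at 100 nM for full effect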
CRFBP-R2 block – CRF-BP/CRF-R2 complex antagonism | HEK293 CRF-R2/CRF-BP, CRF-induced calcium fluorescence | inhibition, % at 11.8 µM | actives 0.59% (n = 350,000);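 active means inhibition of the ligand-induced calcium signal above about 50% at the single tested concentration, limit read from the data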
Numbers without * were called inactive; i = inactive; . = not tested or not shown; + = active, no number. Most compounds without a hit are left out; they make up all but 2.3% or so of the library.

SMILES	CRFBP-R2 agonist	Rpn11 block	CSN inh	HNF4A DNA FP	TPT1 inh	CRFBP-R2 block
CN1c2ccccc2C(C)(C)C12C=Nc1c(cc(N3CCOCC3)c3ccccc13)O2 (stereo not given)	8.0	i	16.2	-4.1	.	-7.0
CCN(CC)c1nc(C(N)=O)cc(-c2ccccc2)n1	2.6	i	0.2	0.0	-1.0	-21.9
COc1ccc(N=C2C(=O)Nc3c(C)cccc32)cc1	-1.0	i	3.2	-1.3	5.0	93.6*
CCN(CC)C1=N/C(=C\c2ccco2)C(=O)N1c1ccccc1	5.6	i	11.7	8.3	16.3	-9.4
COC(=O)N/N=C/c1cc(N=Nc2ccccc2Cl)ccc1O	0.5	i	-2.4	-2.7	-1.4	9.0
O=C(OCC(=O)N1CCN(c2ccccc2)CC1)c1ccccn1	0.7	i	1.8	-1.7	3.8	53.1*
O=c1cc(C(F)(F)F)[nH]c2ccc(OC(F)(F)F)cc12	49.9	i	1.0	1.9	3.3	69.3*
Cc1cc(=O)oc2cc(NC(=O)c3cccc(S(C)(=O)=O)c3)ccc12	0.4	i	0.6	-2.2	4.3	0.3
COc1ccc(OC)c(CN2CCN(S(=O)(=O)c3ccccc3)CC2)c1	-1.7	i	4.4	3.8	-3.4	0.8
O=C(COC(=O)c1ccc(S(=O)(=O)NCc2ccco2)cc1)Nc1ccc(OC(F)F)cc1	0.3	i	0.5	-4.2	-1.8	-4.3
O=C(COC(=O)[C@H](Cc1ccccc1)NC(=O)c1ccco1)NCc1ccccc1	78.8*	i	-8.4	1.9	-3.3	-72.0
C=C(C)C(=O)Oc1ccc(N2C(=O)[C@@H]3C4C=CC(C4)[C@@H]3C2=O)cc1	-0.7	i	-3.0	-1.7	-4.8	60.8*
CCOc1ccc(C(=O)c2cccs2)cc1	-0.8	i	-4.5	0.8	1.9	50.8*
CCOc1cc(-c2cn(S(=O)(=O)c3cccc4nsnc34)nc2N)cc(OCC)c1OCC	-1.5	i	-0.9	6.3	2.0	70.1*
C/C(=N\OC(=O)c1ccc(OC(C)C)cc1)c1ccc(C)c(C)c1	-1.7	i	-5.9	-8.0	-0.7	72.7*
O=C(Nc1ccccc1C(=O)Nc1nnc(C(F)(F)F)s1)c1ccccc1Cl	49.0	i	1.7	-1.9	-2.0	50.2*
Nc1ccc2cc3[nH]c4cc(N)ccc4c3nc2c1	175.4*	i	-74.5	-108.4	.	-130.1
COC(=O)[C@@H](N)Cc1ccc(O)cc1	.	.	.	.	-1.1	.
O=C1CC(N2CCN(Cc3ccc4c(c3)OCO4)CC2)C(=O)N1c1cccc(Cl)c1 (stereo not given)	-1.4	i	6.8	1.7	-2.6	-0.6
COc1ccccc1C(=O)NC(CCSC)C(=O)NC1CC1 (stereo not given)	-1.3	i	-1.1	-3.6	.	10.0
Cn1c(N)c(C(=O)CSc2nnc(-c3c[nH]c4ccccc34)n2C2CC2)c(=O)[nH]c1=O	0.6	i	35.3*	-1.8	.	17.5
COc1ccc(Cn2c(O)c(/C=N/NC(=O)c3cccnc3)c3ccccc3c2=O)cc1	42.5	.	31.4	44.3*	.	-69.3
CCOC(=O)c1cc(-c2ccccc2)sc1NC(=O)C(C)(C)C	0.1	i	-0.1	-2.7	2.0	-3.6
CC(Oc1ccc(Br)cc1)C(=O)N1CCc2ccccc21 (stereo not given)	222.2*	i	5.0	1.7	-4.6	-164.2
CCCn1nc(-c2ccccc2)c2nc3ccccc3nc21	105.5*	.	.	.	-6.6	-42.7
SMILES	CRFBP-R2 agonist	Rpn11 block	CSN inh	HNF4A DNA FP	TPT1 inh	CRFBP-R2 block
Cc1ccc([C@H]2C(C(=O)O)=CC[C@@H](c3ccc(Cl)cc3)N2S(=O)(=O)c2ccc(C)cc2)cc1	5.7	i	0.8	2.6	.	66.5*
CCN1C(=O)/C(=C/c2cn(C)nc2C)SC1=S	1.2	i	4.8	-0.4	4.5	0.5
Cc1nn(-c2ccccc2)c(N2CCCC2)c1/C=N/Nc1ccc(S(N)(=O)=O)cc1[N+](=O)[O-]	-0.1	i	-0.8	-0.4	5.5	59.6*
CCOC(=O)NC(=O)C(=CNNc1ncc(C(F)(F)F)cc1Cl)C(=O)NC(=O)OCC	0.3	i	-5.4	0.8	-2.2	-1.1
CC(C)CC(NC(=O)/C(=C/c1ccco1)NC(=O)c1ccc(Br)o1)C(=O)O (stereo not given)	2.6	i	4.4	-7.8	-9.1	58.4*
COc1ccc(CNS(=O)(=O)NCc2ccccc2)cc1OC	274.5*	i	2.4	-4.0	-1.5	-284.9
CN(C)c1ccc([C@@H]2[C@@H]([N+](=O)[O-])[C@H]3C=Cc4ccccc4N3[C@H]2C(=O)c2ccc(Cl)cc2)cc1	25.0	+	23.8	29.7	82.2*	-45.9
COc1ccc(OC(=O)N2C/C(=C/c3ccccc3)C(=O)/C(=C\c3ccccc3)C2)cc1	0.7	i	29.2	-2.1	.	-3.7
CCSc1nnc(NC(=O)CSc2sc3c(O)cc(=O)[nH]c3c2C#N)s1	0.2	+	34.8	-33.0	1.8	13.6
O=S(=O)(Nc1ccc(-c2csc(-c3ccccc3)n2)cc1)c1ccc(F)cc1	2.8	i	4.7	-4.3	-1.5	-3.3
CCOC(=O)C1=C(O)/C(=C/c2ccc(CNC(=O)C(=O)Nc3ccc(C)cc3)o2)N=C1C	-0.3	i	28.2	1.4	5.3	-5.5
CCOC(=O)c1ccc(S(=O)(=O)NCC(C)(C)N2CCOCC2)cc1	-0.4	i	8.8	1.6	-2.5	0.8
O=C1C2CC=C(Cl)CC2C(=O)N1CNc1ccccn1 (stereo not given)	-0.8	i	-3.4	-0.4	0.0	5.5
O=C(NN=Cc1c(O)ccc2ccccc12)c1ccc2c(c1)OCO2	7.0	i	5.8	3.2	.	-15.5
O=C(CNS(=O)(=O)c1ccccc1)NCC(=O)OCc1ccc(C(=O)c2ccccc2)cc1	-0.7	i	-0.4	2.3	2.8	10.1
O=C(NCc1ccccn1)c1c(O)c2cccc3c2n(c1=O)CC3	4.7	i	-1.0	-0.7	-4.4	8.8
CC(CNC(=O)c1ccc(NC2=NC3CS(=O)(=O)CC3S2)cc1)c1ccccc1 (stereo not given)	50.3*	i	0.8	3.0	-2.0	-122.2
O=C(Nc1nc2c(s1)CN(Cc1ccccc1)CC2)C1CCC1	8.2	i	5.3	7.6	10.4	-14.8
Fc1ccc(COc2ccccc2-c2ccnc3ncnn23)cc1	2.4	i	-2.9	4.0	0.7	9.2
CC(=O)Nc1ccc(N2C(=O)c3cccc4c(O)ccc(c34)C2=O)cc1	200.7*	i	-73.2	-97.2	-20.7	-167.8
Cc1nc(SCC(=O)Nc2nc3ccccc3s2)c(C#N)c(C)c1C	-1.0	i	2.0	-4.5	-0.2	-7.9
CCCC(=O)N1CCc2cc(-c3nc(N)sc3C)ccc21	-2.3	i	-2.5	2.1	-4.5	50.8*
